Laboratory results published in ChEMBL document CHEMBL2034886, “Anticancer and radiosensitizing evaluation of some new pyranothiazole-Schiff bases bearing the biologically active sulfonamide moiety” (Eur J Med Chem, 2012).

Legend:
[1] = test system: MCF7; assay: Cytotoxicity against human MCF7 cells assessed as surviving fraction at 10 uM after 48 hrs by sulforhodamine B assay; assay type: functional
Method in brief: (§1)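 SRB assay on MCF7 breast cancer cells plated at 10^4 cells/well for 24 h before treatment. Compounds were dissolved in DMSO, diluted with saline and tested at 10, 25, 50 and 100 in triplicate wells for 48 h at 37 °C under 5% CO₂. Cells were fixed and stained 30 min with 0.4% SRB in 1% acetic acid, washed four times with acetic acid, and the dye was recovered in Tris-EDTA and read on an ELISA reader. IC50 was taken from the survival curve.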

[2] = test system: MCF7; assay: Cytotoxicity against human MCF7 cells assessed as surviving fraction at 25 uM after 48 hrs by sulforhodamine B assay; assay type: functional; method in brief: as §1
[3] = test system: MCF7; assay: Cytotoxicity against human MCF7 cells assessed as surviving fraction at 50 uM after 48 hrs by sulforhodamine B assay; assay type: functional; set-up: unit not given here; method in brief: as §1
[4] = test system: MCF7; assay: Cytotoxicity against human MCF7 cells assessed as surviving fraction at 100 uM after 48 hrs by sulforhodamine B assay; assay type: functional; method in brief: as §1
[5] = test system: MCF7; assay: Cytotoxicity against human MCF7 cells after 48 hrs by sulforhodamine B assay; assay type: functional, cell-based; conditions: MCF7, 48 h; method in brief: as §1
[6] = test system: MCF7; assay: Cytotoxicity against 8 Gy irradiated human MCF7 cells assessed as surviving fraction at 10 uM after 1 hr by clonogenic assay (reference value: 0.927 +/- 0.02); assay type: functional
Method in brief: (§2)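 MCF7 cells were treated with compound at 10, 25, 50 or 100 combined with one 8 Gy dose of ¹³⁷Cs gamma radiation at 1 Gy/min. Surviving fraction was measured 1 h after irradiation and given as mean ± SE relative to control, analysed by one-way ANOVA. IC50 was derived by nonlinear regression curve fitting.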

[7] = test system: MCF7; assay: Cytotoxicity against 8 Gy irradiated human MCF7 cells assessed as surviving fraction at 25 uM after 1 hr by clonogenic assay (reference value: 0.927 +/- 0.02); assay type: functional; method in brief: as §2
[8] = test system: MCF7; assay: Cytotoxicity against 8 Gy irradiated human MCF7 cells assessed as surviving fraction at 50 uM after 1 hr by clonogenic assay (reference value: 0.927 +/- 0.02); assay type: functional; method in brief: as §2
[9] = test system: MCF7; assay: Cytotoxicity against 8 Gy irradiated human MCF7 cells assessed as surviving fraction at 100 uM after 1 hr by clonogenic assay (reference value: 0.927 +/- 0.02); assay type: functional; method in brief: as §2
[10] = test system: MCF7; assay: Cytotoxicity against 8 Gy irradiated human MCF7 cells after 1 hr by clonogenic assay; assay type: functional, cell-based; conditions: MCF7, light or radiation study; method in brief: as §2
[11] = test system: MCF7; assay: Ratio of doxorubicin IC50 to compound IC50 for human MCF7 cells; assay type: functional

Compound	Activity [1]	Activity [2]	Activity [3]	Activity [4]	IC50 [5]	Activity [6]	Activity [7]	Activity [8]	Activity [9]	IC50 [10]	Ratio IC50 [11]
COc1ccc(C2C(C#N)=C(N)Oc3nc(Nc4ccc(S(N)(=O)=O)cc4)sc32)cc1 (stereo not drawn)	0.81 fraction	55%	0.331	35%	27.5 µM	0.618 fraction (unitless)	0.346 fraction (of 1)	0.171 fraction	0.201 fraction (of control)	14.8 µM	
COc1ccc(C2C(C#N)=C(/N=C/c3ccccc3)Oc3nc(Nc4ccc(S(N)(=O)=O)cc4)sc32)cc1 (stereo not drawn)	0.825 fraction	66.8%	0.307	27.1%	33.5 µM						
COc1ccc(C2C(C#N)=C(/N=C/c3ccccc3Cl)Oc3nc(Nc4ccc(S(N)(=O)=O)cc4)sc32)cc1 (stereo not drawn)	0.541 fraction	32.3%	0.36	46%	10.2 µM	0.453 fraction (unitless)	0.237 fraction (of 1)	0.135 fraction	0.119 fraction (of control)	9.11 µM	3.1
COc1ccc(C2C(C#N)=C(/N=C/c3ccc(Cl)cc3)Oc3nc(Nc4ccc(S(N)(=O)=O)cc4)sc32)cc1 (stereo not drawn)	0.443 fraction	25.1%	0.355	29%	9.55 µM	0.311 fraction (unitless)	0.217 fraction (of 1)	0.17 fraction	0.201 fraction (of control)	8.72 µM	
COc1ccc(C2C(C#N)=C(/N=C/c3cccc(Br)c3)Oc3nc(Nc4ccc(S(N)(=O)=O)cc4)sc32)cc1 (stereo not drawn)	0.435 fraction	23.3%	0.371	30.9%	9.39 µM	0.319 fraction (unitless)	0.211 fraction (of 1)	0.119 fraction	0.235 fraction (of control)	8.72 µM	3.4
COc1ccc(C2C(C#N)=C(/N=C/c3ccc(F)cc3)Oc3nc(Nc4ccc(S(N)(=O)=O)cc4)sc32)cc1 (stereo not drawn)	0.845 fraction	55.1%	0.38	44.3%	28.9 µM						
COc1ccc(C2C(C#N)=C(/N=C/c3ccc(Cl)cc3Cl)Oc3nc(Nc4ccc(S(N)(=O)=O)cc4)sc32)cc1 (stereo not drawn)	0.693 fraction	50.3%	0.377	39.1%	23.5 µM						
COc1ccc(C2C(C#N)=C(/N=C/c3ccc([N+](=O)[O-])cc3)Oc3nc(Nc4ccc(S(N)(=O)=O)cc4)sc32)cc1 (stereo not drawn)	0.48 fraction	32.7%	0.313	38.1%	9.7 µM	0.403 fraction (unitless)	0.201 fraction (of 1)	0.1 fraction	0.13 fraction (of control)	7.55 µM	3.3
COc1ccc(C2C(C#N)=C(/N=C/c3ccc(N(C)C)cc3)Oc3nc(Nc4ccc(S(N)(=O)=O)cc4)sc32)cc1 (stereo not drawn)	0.792 fraction	70.1%	0.347	37.8%	36.2 µM						
COc1ccc(C2C(C#N)=C(/N=C/C=C/c3ccccc3)Oc3nc(Nc4ccc(S(N)(=O)=O)cc4)sc32)cc1 (stereo not drawn)	0.828 fraction	60.1%	0.242	37%	28.9 µM						
COc1ccc(C2C(C#N)=C(/N=C/c3ccc(O)cc3)Oc3nc(Nc4ccc(S(N)(=O)=O)cc4)sc32)cc1 (stereo not drawn)	0.872 fraction	63.8%	0.37	30.7%	34.5 µM						
COc1ccc(C2C(C#N)=C(/N=C/c3ccc4c(c3)OCO4)Oc3nc(Nc4ccc(S(N)(=O)=O)cc4)sc32)cc1 (stereo not drawn)	0.814 fraction	66%	0.419	39.3%	38.2 µM						
